The results in this text go back to ChEMBL document CHEMBL3352729, “Hydroxybenzothiophene Ketones Are Efficient Pre-mRNA Splicing Modulators Due to Dual Inhibition of Dyrk1A and Clk1/4” (ACS Med Chem Lett, 2014).

Each structure is given as a SMILES string. pEC50, pIC50: −log10 of the molar value. The source made the active and inactive calls. The rule behind the calls is not given here.

Assay [1] addresses T1, Dual specificity tyrosine-phosphorylation-regulated kinase 2 (Homo sapiens) (UniProt Q92630).
T1 sequence (whole entry): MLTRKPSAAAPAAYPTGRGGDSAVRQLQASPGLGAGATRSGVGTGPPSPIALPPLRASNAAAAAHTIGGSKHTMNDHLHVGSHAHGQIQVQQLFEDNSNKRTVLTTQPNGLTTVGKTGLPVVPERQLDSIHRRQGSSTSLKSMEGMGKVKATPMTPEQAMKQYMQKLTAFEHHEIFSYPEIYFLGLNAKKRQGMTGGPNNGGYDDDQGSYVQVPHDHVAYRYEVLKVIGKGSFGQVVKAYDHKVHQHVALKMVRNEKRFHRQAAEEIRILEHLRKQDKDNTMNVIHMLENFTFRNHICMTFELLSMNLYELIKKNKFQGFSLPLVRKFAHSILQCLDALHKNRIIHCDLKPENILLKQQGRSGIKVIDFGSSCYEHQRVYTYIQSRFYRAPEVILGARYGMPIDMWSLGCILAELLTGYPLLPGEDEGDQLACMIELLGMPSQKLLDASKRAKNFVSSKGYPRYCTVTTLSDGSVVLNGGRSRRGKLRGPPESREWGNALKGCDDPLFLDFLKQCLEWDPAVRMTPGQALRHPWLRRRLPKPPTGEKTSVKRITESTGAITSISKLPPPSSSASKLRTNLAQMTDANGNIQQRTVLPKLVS
The assay is described as follows: Inhibition of recombinant Dyrk2 (unknown origin) using KKISGRLSPIMTEQ-NH2 peptide substrate at 5 uM.

Assay [2] has as its target T2, Dual specificity tyrosine-phosphorylation-regulated kinase 1A (Homo sapiens, UniProt Q13627). The assay is described as follows: Inhibition of recombinant Dyrk1A (unknown origin) using KKISGRLSPIMTEQ-NH2 peptide substrate. The procedure, abridged: (§1)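 Kinase activity was measured in a cell-free assay with recombinant enzyme and peptide substrate at 100 μM ATP. Values are reported as IC50.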

In assay [3] the target is T3, Dual specificity protein kinase CLK1 (Homo sapiens, UniProt P49759). The assay is described as follows: Inhibition of recombinant Clk1 (unknown origin) using GRSRSRSRSR peptide substrate. The procedure, abridged: as §1
Target sequence in this assay (P49759 whole entry): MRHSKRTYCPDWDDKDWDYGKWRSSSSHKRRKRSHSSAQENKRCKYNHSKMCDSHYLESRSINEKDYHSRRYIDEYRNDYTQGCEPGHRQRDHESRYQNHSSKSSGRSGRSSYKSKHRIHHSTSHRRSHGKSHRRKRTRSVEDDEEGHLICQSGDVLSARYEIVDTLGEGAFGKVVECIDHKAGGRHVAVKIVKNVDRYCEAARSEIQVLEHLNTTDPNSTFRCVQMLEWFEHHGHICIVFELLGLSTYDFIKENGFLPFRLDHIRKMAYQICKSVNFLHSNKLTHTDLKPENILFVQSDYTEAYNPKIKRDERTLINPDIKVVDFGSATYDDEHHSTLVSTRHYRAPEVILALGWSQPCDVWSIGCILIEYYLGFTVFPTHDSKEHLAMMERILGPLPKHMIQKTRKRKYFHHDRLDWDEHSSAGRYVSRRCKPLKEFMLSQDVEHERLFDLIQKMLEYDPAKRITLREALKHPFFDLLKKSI
Assay [4] deals with Casein kinase II subunit alpha (Homo sapiens) (UniProt P68400). Briefly: Inhibition of CK2alpha (unknown origin) at 5 uM.
Chain of Casein kinase II subunit alpha (Homo sapiens) (P68400 whole entry, looked up): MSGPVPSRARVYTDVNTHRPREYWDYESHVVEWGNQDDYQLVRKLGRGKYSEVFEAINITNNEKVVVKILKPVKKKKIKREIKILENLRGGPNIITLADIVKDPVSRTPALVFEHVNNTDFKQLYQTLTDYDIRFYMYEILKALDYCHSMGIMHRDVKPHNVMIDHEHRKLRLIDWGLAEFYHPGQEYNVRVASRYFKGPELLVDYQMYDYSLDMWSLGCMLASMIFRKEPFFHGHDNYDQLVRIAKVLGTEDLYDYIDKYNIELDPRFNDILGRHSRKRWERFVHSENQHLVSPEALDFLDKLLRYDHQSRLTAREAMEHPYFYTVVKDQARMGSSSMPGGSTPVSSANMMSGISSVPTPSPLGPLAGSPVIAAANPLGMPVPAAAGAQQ
Assay [5] addresses T4, Dual specificity tyrosine-phosphorylation-regulated kinase 1B (Homo sapiens, UniProt Q9Y463). The assay is described as follows: Inhibition of recombinant Dyrk1B (unknown origin) using KKISGRLSPIMTEQ-NH2 peptide substrate.
Target sequence in this assay (Q9Y463 whole entry): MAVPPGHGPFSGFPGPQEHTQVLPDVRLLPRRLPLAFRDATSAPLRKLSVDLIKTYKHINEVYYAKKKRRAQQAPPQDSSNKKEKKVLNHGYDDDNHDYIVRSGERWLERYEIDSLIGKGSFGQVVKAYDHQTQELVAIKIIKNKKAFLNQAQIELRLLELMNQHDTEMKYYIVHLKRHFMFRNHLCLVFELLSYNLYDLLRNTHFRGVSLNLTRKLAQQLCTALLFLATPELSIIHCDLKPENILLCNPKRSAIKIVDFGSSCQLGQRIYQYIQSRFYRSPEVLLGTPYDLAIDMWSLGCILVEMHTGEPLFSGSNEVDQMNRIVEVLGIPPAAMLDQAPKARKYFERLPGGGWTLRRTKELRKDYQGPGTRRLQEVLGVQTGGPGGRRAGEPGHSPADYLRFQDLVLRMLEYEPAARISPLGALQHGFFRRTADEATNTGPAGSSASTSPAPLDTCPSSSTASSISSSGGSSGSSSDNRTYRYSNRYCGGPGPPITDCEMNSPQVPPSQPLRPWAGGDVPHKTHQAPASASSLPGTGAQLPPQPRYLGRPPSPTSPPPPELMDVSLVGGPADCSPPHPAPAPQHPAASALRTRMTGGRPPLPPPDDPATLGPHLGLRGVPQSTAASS
A further assay deals with STO. Briefly: Modulation of pre-mRNA splicing in human STO cells assessed as increase in mature Clk1 mRNA production at 10 to 20 uM by RT-PCR analysis.
Assay [6] is described as follows: Modulation of Clk/sty pre-mRNA splicing in human STO cells assessed as concentration required to 5 fold increase in mature Clk1 mRNA level by RT-PCR analysis.
The nature of assay [7]: Modulation of Clk/sty pre-mRNA splicing in human STO cells assessed as concentration required to increase in mature Clk2 mRNA level by RT-PCR analysis. The class given is functional, cell-based. The following applies: in the assay text read “Clk1” for “Clk2”. The procedure, abridged: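 STO cells were treated for 4 h with compound added to the culture medium, with 0.05% DMSO as control. Total RNA was purified, and the Clk1/Sty splicing pattern was analysed by RT-PCR. Read-outs were the concentration for a 5-fold increase, the concentration for half-maximal generation of mature Clk1 mRNA, and the maximum fold increase over DMSO. Data are means of three independent experiments run in triplicate.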

A short description of assay [8]: Modulation of Clk/sty pre-mRNA splicing in human STO cells assessed as concentration required to increase in mature Clk1 mRNA level by RT-PCR analysis relative to control.
For assay [9], the target named is T5, 17-beta-hydroxysteroid dehydrogenase type 1 (Homo sapiens) (UniProt P14061).
T5 sequence (whole entry): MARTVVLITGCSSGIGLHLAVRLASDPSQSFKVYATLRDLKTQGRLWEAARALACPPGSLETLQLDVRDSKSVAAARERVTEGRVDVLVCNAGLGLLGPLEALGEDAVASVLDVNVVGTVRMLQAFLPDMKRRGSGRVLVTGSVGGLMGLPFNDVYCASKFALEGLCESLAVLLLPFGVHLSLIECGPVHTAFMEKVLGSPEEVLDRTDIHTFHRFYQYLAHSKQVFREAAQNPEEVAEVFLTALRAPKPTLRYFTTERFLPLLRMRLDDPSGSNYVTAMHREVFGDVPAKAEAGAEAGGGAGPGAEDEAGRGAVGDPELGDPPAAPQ
Briefly: Inhibition of 17-betaHSD1 (unknown origin) at 5 uM.

The target in assay [10] is T4, Dual specificity tyrosine-phosphorylation-regulated kinase 1B. The assay is described as follows: Inhibition of recombinant Dyrk1B (unknown origin) using KKISGRLSPIMTEQ-NH2 peptide substrate at 5 uM.
Target sequence in this assay (Q9Y463 whole entry, looked up): as the sequence (Q9Y463 whole entry) above
A short description of assay [11]: Modulation of Clk/sty pre-mRNA splicing in human STO cells assessed as concentration required to increase in mature Clk1 mRNA level by RT-PCR analysis.
The target in assay [12] is T3, Dual specificity protein kinase CLK1. Briefly: Inhibition of recombinant Clk1 (unknown origin) using GRSRSRSRSR peptide substrate at 5 uM.
Target sequence in this assay (P49759 whole entry, looked up): as the sequence (P49759 whole entry) above
Assay [13] addresses T6, 17-beta-hydroxysteroid dehydrogenase type 1 (Homo sapiens, UniProt P14061).
T6 sequence (P14061 whole entry): T5 sequence (whole entry)
The assay is described as follows: Inhibition of 17-betaHSD1 (unknown origin).

The target in assay [14] is T2, Dual specificity tyrosine-phosphorylation-regulated kinase 1A. Briefly: Inhibition of recombinant Dyrk1A (unknown origin) using KKISGRLSPIMTEQ-NH2 peptide substrate at 5 uM.

In the case of `O=C(c1cccc(O)c1)c1cc2cc(O)ccc2s1`, the inhibition is 49% in assay [1] and 12% in assay [4]. The pIC50 in assay [2] is 6.40; in assay [3] it was 7.00; in assay [5], 6.70. For the same compound, the outcome with STO was Active.

For `CC(=O)c1cc2cc(O)ccc2s1`, the values for the inhibition in assay [1] and in assay [4] were 46% and 9%, respectively. Also, the Activity in assay [6] is 1.1 µM. Besides, in [7], the pEC50 is 5.05. In [8], the “fold change (FC)” value amounted to 21.4. For the same compound, the pIC50 is 6.70 in assay [2], 7.22 in [3] and 7.00 in assay [5]. The result in the assay on STO was Active. Moreover, in [9], the inhibition entry is “inactive”.

For `O=C(c1cccc(O)c1)c1cc2cc(O)ccc2[nH]1`, the inhibition came to 24% in assay [1], 22% in assay [4] and 41% in assay [10]. Also, the figures for the pIC50 in assay [2] and in [3] were 4.82 and 5.70, respectively.

Consider `O=C(c1cccc(O)c1)c1cc2ccccc2s1`, for which the results for the inhibition in [1], in assay [4] and in assay [10] were 15%, 24% and 6%, respectively. For the same compound, the pIC50 in assay [2] was 4.38.

For the compound `O=C(c1cc2cc(O)ccc2s1)c1cc(O)ccc1F`, the figures for the inhibition in assay [1] and in assay [4] were 30% and 20%, respectively. Further, the pIC50 was 5.70 in assay [2], 7.30 in assay [3] and 6.40 in [5].

On to `O=C(c1ccc(O)cc1)c1cc2cc(O)ccc2s1`, for which the results for the inhibition in assay [1] and in assay [4] were 25% and 33%, respectively. Moreover, the pIC50 in assay [2] is 5.47; in assay [3], 6.52; in assay [5], 6.10.

As to `CCN1/C(=C/C(C)=O)Sc2ccc(OC)cc21`, in assay [6], the Activity turned out to be 3.1 µM. Besides, the pEC50 in assay [7] is 5.18. The “fold change (FC)” value in [8] is given as 17.

With `Cn1c(C(=O)c2cccc(O)c2)cc2cc(O)ccc21`, the inhibition stood at 25% in [1] and 31% in assay [4]. The pIC50 was 5.47 in [2], 5.68 in [3] and 5.57 in assay [5].

For `O=C(c1ccc(F)c(O)c1)c1cc2cc(O)ccc2s1`, the inhibition in [1] came out at 27%; in assay [4], 15%. Moreover, the pIC50 is 5.92 in [2], 6.52 in assay [3] and 6.40 in [5].

`O=C(c1ccc(O)cc1)c1cc2cc(O)ccc2o1`: the values for the inhibition in assay [1] and in assay [4] were 38% and 17%, respectively. Further, the pIC50 in [2] was 5.01; in [3], 6.00; in assay [5], 5.89.

For `COc1ccc2sc(C(=O)N(C)OC)cc2c1`, in assay [1], the inhibition turned out to be 41%. The pEC50 in assay [11] was 5.68. Besides, the Activity in assay [6] was determined as 2.4 µM. For the same compound, the “fold change (FC)” value in assay [8] was determined as 8.1. For the same compound, the pIC50 is 6.05 in assay [2], 7.00 in [3] and 5.80 in assay [5]. The inhibition entry in assay [9] was “inactive”.

Regarding `Cc1cc(C(=O)c2cc3cc(O)ccc3s2)ccc1O`, the inhibition in assay [1] came out at 8%; in assay [12], 25%. Also, the results for the pIC50 in assay [2] and in assay [5] were 4.96 and 5.15, respectively.

As to `O=C(c1cccc(O)c1)c1ccc2cc(O)ccc2c1`, the figures for the pIC50 in assay [2], in assay [3] and in assay [5] were 5.54, 5.72 and 5.64, respectively.

Regarding `O=C(c1cccc(O)c1)c1cc2cc(O)ccc2o1`, the inhibition came out at 34% in [1] and 21% in assay [4]. Moreover, the pIC50 in assay [2] was 5.51; in assay [3], 5.72; in assay [5], 5.21.

Take `Cc1ccc(C(=O)c2cc3cc(O)ccc3s2)cc1O`: the inhibition in assay [1] came to 50%; in assay [4], 10%. Further, in assay [6], the Activity came out at 1.9 µM. Moreover, the pIC50 in [13] is 6.71; in assay [2], 6.70; in [3], 7.30; in assay [5], 6.70. In addition, the pEC50 in assay [7] was 5.74. Besides, in [8], the “fold change (FC)” value stood at 9.5. Further, in the assay on STO, the outcome was Active.

Turning to `O=C(c1ccccc1)c1cc2cc(O)ccc2s1`, the results for the inhibition in assay [1] and in assay [4] were 37% and 13%, respectively. Also, the pIC50 is 5.70 in assay [2], 6.70 in [3] and 6.00 in assay [5].

As to `COc1cccc(C(=O)c2cc3cc(OC)ccc3s2)c1`, the inhibition was -7% in assay [1], 47% in [12], 40% in assay [10] and 10% in [14].

On to `N#Cc1cccc(C(=O)c2cc3cc(O)ccc3s2)c1`, for which the figures for the inhibition in assay [1] and in assay [4] were 6% and 10%, respectively. Further, the figures for the pIC50 in assay [2], in assay [3] and in [5] were 5.22, 6.40 and 5.64, respectively.

As a reminder, the inhibition is the change of the read-out against control, counted positive when it falls. For orientation: pIC50 means the IC50 on a negative log10 scale, so that one unit is a factor of ten. In general, pEC50 refers to −log10 of the EC50, conventionally taken in molar units.
